{"data": "Assay results gathered from unrelated publications", "target": "Insulin-like growth factor 1 receptor (IGF1R, Homo sapiens, UniProt P08069)", "note": "Lines come from different studies, so protocols differ."}
{"SMILES": "CN(C)c1nccc(-c2cnn3ncccc23)n1", "assay": "binding", "conditions": "1 µM", "remaining binding [%]": 100}
{"SMILES": "Cc1nc(C2CCN(C(=O)c3ccc(OC(F)(F)F)cc3N)CC2)c2ncc(N3CCN(C)CC3)cc2n1", "assay": "cell-free assay, competition with immobilised ligand", "conditions": "1 µM", "remaining binding [%]": 91}
{"SMILES": "N[C@@H]1CCN(c2nccc(-c3cnn4ncccc34)n2)C1", "assay": "binding", "conditions": "1 µM", "remaining binding [%]": 99}
{"SMILES": "O=C(NCCCN1CCOCC1)c1ccc(Nc2ncc(Cl)c(-c3ccc(Cl)s3)n2)cc1", "assay": "binding, competition with immobilised ligand", "conditions": "1 µM", "remaining binding [%]": 44}
{"SMILES": "CCS(=O)(=O)c1cc2cc(C[C@](O)(CC(C)(C)c3ccc(F)cc3C(N)=O)C(F)(F)F)[nH]c2cn1", "assay": "cell-free assay, competition with immobilised ligand", "conditions": "1 µM", "remaining binding [%]": 100}
{"SMILES": "O=C(c1ccc(Nc2ncc(Cl)c(-c3cc4ccccc4s3)n2)cc1)N1CCC(N2CCCC2)CC1", "assay": "binding, competition with immobilised ligand", "conditions": "1 µM", "remaining binding [%]": 40}
{"SMILES": "CC(C)(C)c1ccc(-c2nc(CBr)nn2-c2cccc(O)c2)cc1", "assay": "cell-free assay, competition with immobilised ligand", "conditions": "10 µM", "remaining binding [%]": 95}
{"SMILES": "COc1cnc(Nc2cccc(S(N)(=O)=O)c2)nc1N1CCN(c2ccccc2)CC1", "assay": "binding, competition with immobilised ligand", "conditions": "1 µM", "remaining binding [%]": 100}
{"SMILES": "O=C(NCC1CCOCC1)c1n[nH]cc1NC(=O)c1c(F)cccc1F", "assay": "binding, competition with immobilised ligand", "conditions": "1 µM", "remaining binding [%]": 96}
{"SMILES": "C[C@@H]1CCN(c2nccc(-c3cnn4ncccc34)n2)C1", "assay": "binding", "conditions": "1 µM", "remaining binding [%]": 53}
{"SMILES": "CCN1CCN(Cc2ccc(C(=O)Nc3ccc(C)c(Oc4ccc5c(c4)CC(=O)N5)c3)cc2C(F)(F)F)CC1", "assay": "binding, competition with immobilised ligand", "conditions": "1 µM", "remaining binding [%]": 100}
{"SMILES": "Nc1ncc2c(n1)-c1c([nH]c3ccc(C#CC4CC4)cc13)CCCC2", "assay": "binding, competition with immobilised ligand", "conditions": "1 µM", "remaining binding [%]": 100}
{"SMILES": "Cc1cc(NC(=O)c2cccc(S(F)(F)(F)(F)F)c2)cc(-n2ccn3nc(-c4cccnc4)cc23)c1", "assay": "cell-free assay, competition with immobilised ligand", "conditions": "1 µM", "remaining binding [%]": 100}
{"SMILES": "O=C(c1ccc(Nc2ncc(Cl)c(-c3ccc(Cl)s3)n2)cc1)N1CCC(N2CCCC2)CC1", "assay": "binding, competition with immobilised ligand", "conditions": "1 µM", "remaining binding [%]": 19}
{"SMILES": "O=C(O)c1cc(-c2ccc(C3CCNCC3)cc2)c2ccc(-c3ccc(C(F)(F)F)cc3)cc2c1", "assay": "cell-free assay, competition with immobilised ligand", "conditions": "1 µM", "remaining binding [%]": 95}
{"SMILES": "C[C@@H]1CN(c2ccc3ncc(-c4ccc5[nH]nc(C6CC6)c5c4)n3n2)C[C@H](C)O1", "assay": "binding, competition with immobilised ligand", "conditions": "0.5 µM", "remaining binding [%]": 100}
{"SMILES": "CN(CCCC(F)(F)F)c1nccc(-c2cnn3ncccc23)n1", "assay": "binding", "conditions": "1 µM", "remaining binding [%]": 100}
{"SMILES": "Cn1nc(C(=O)NCc2ccc(C(=O)O)cc2)cc1-c1ccc2[nH]ccc2c1", "assay": "cell-free assay, competition with immobilised ligand", "conditions": "0.1 µM", "remaining binding [%]": 91}
{"SMILES": "C=CC(=O)N1CCC(C(=O)NCC(=O)N2CCN(c3nc(-c4cnc(N)nc4C(F)F)nc(N4CCOCC4)n3)CC2)CC1", "assay": "binding, competition with immobilised ligand", "conditions": "1 µM", "remaining binding [%]": 100}
{"SMILES": "CN(c1ccnc(CNc2nc(Nc3ccc4c(c3)CC(=O)N4)ncc2C(F)(F)F)n1)S(C)(=O)=O", "assay": "cell-free assay, competition with immobilised ligand", "conditions": "1 µM", "remaining binding [%]": 100}
{"SMILES": "CN(C)c1nccc(-c2cnc3ncccn23)n1", "assay": "binding", "conditions": "1 µM", "remaining binding [%]": 89}
{"SMILES": "NS(=O)(=O)c1cc(NC(=O)Cc2ccccc2)ccc1Oc1cccc(Cl)c1", "assay": "cell-free assay, competition with immobilised ligand", "conditions": "1 µM", "remaining binding [%]": 100}
{"SMILES": "c1cnn2ncc(-c3ccnc(N4CCC45COC5)n3)c2c1", "assay": "binding", "conditions": "1 µM", "remaining binding [%]": 97}
{"SMILES": "CSc1cccnc1N1CCN(Cc2nc3ccccc3[nH]2)CC1", "assay": "cell-free assay, competition with immobilised ligand", "conditions": "1 µM", "remaining binding [%]": 100}
{"SMILES": "FC(F)(F)Oc1cccc(-c2cnc3ccc(-c4ccncc4)nn23)c1", "assay": "cell-free assay, competition with immobilised ligand", "conditions": "5 µM", "remaining binding [%]": 86}
